From ChEMBL document CHEMBL1649161, “Pharmacokinetics of EDP-420 after ascending single oral doses in healthy adult volunteers” (Antimicrob Agents Chemother, 2009)
≈ marks a conversion by molar mass, not a printed value.

Key:
[1] = Renal clearance in healthy human at 400 mg, po administered as single dose measured after 48 hrs; type: ADME, organism-based, Kidney; details: in vivo, read-out: CL_renal (converted)
In short: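 Healthy adults (6 active per dose) got a single oral suspension dose after an 8-h fast, with food withheld 4 h. Urine over 0–48 h in intervals and serial EDTA plasma were assayed by validated LC-MS/MS, with plasma calibration from 1 to 1,000 ng/ml. CLR = Ae0-48 (urine volume × concentration summed) divided by plasma AUC0-48.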

Streptococcus pneumoniae = assay: Antimicrobial activity against macrolide-resistant Streptococcus pneumoniae carrying mefA and/or ermB genes; type: functional

CC[C@H]1OC(=O)[C@H](C)C(=O)[C@H](C)[C@@H](O[C@@H]2O[C@H](C)C[C@H](N(C)C)[C@H]2O)[C@@]2(C)C[C@@H](C)/C(=N\C(C)=O)[C@H](C)[C@@H](OC/C(=N\OCc3ccc(-n4cccn4)nc3)CO2)[C@]1(C)O [MODITHROMYCIN]
CL renal at 48 h [1]: 58 mL/min
MIC (Streptococcus pneumoniae): 0.25 µg/mL (≈ 0.297 µM)
